Each block holds one compound with its values, some of them ahead of it. Activity calls are given as the source filed them. No cut-off for these calls is given here.
Columns and labels:
[1] = Drug metabolism in guinea pig serum assessed as NONO-salicylate formation at 100 uM after 40 mins by HPLC analysis; format: ADME, cell-free, Cavia porcellus
Method in brief: (§1)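 Compound added at 100 μM final to 0.1 M phosphate buffer, pH 7.4, with 50 μM DTPA and 2% guinea pig serum, preheated to 37°C. Reaction followed over time by reversed-phase C18 HPLC with a water/acetonitrile gradient containing 0.1% formic acid. Products identified by co-elution with authentic standards.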

[2] = Half life of the compound; format: physicochemical
[3] = Drug metabolism of the compound in guinea pig serum assessed as aspirin formation at 100 uM after 40 mins by HPLC analysis; format: ADME, cell-free, Cavia porcellus; method in brief: as §1
[4] = system: Rattus norvegicus; test: Antiinflammatory activity in po dosed Sprague-Dawley rat assessed as inhibition of carrageenan-induced paw edema administered 1 hr prior to carrageenan challenge measured after 3 hrs; format: functional; details: read-out: ID50 (the source's name)
Method in brief: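 Rats 160-180 g (n = 3) given compound by gavage at 0.8 mmol/kg, suspended in 1% methyl cellulose in water; controls received vehicle. After 1 h, 100 μL of 1% carrageenan in 0.9% NaCl injected into the right hind paw. Paw volume read by plethysmometer at 0 and 3 h. ID50 taken from dose-response curves as the dose halving the control inflammatory response.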

[5] = Drug metabolism of the compound in PBS buffer assessed as isopropanol formation at pH 10 by NMR spectroscopy; format: physicochemical
[6] = Cardioprotective effect in mouse cardiomyocytes assessed as increase in whole calcium transient at 500 uM by confocal laser scanning microscopy relative to control; format: functional, cell-based; details: Cardiomyocyte
Method in brief: (§2)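 Ventricular myocytes from wild-type mice aged 2-4 months, anesthetized with ip pentobarbital 100 mg/kg, superfused with compound at 500 μM. Sarcomere shortening imaged under 0.5 Hz field stimulation and length tracked by real-time Fourier transform. Relaxation taken as time from peak shortening to 50% relaxation. Ca2+ transients read by confocal microscopy after fluo-4/AM loading (20 μM, 30 min). n = 12 cells.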

[7] = Stability in mouse cardiomyocytes after 20 to 30 mins; format: ADME, cell-based; details: cardiomyocyte
[8] = Half life of the compound at pH 7.4 in presence of guinea pig serum; format: physicochemical
[9] = Drug metabolism of the compound in PBS buffer assessed as salicylate formation at pH 7.4; format: physicochemical
[10] = Drug metabolism of the compound in PBS buffer assessed as salicylate formation at pH 10 by NMR spectroscopy; format: physicochemical
[11] = Prodrug activation in guinea pig serum assessed as HNO release at 100 uM at pH > 6 by electrochemical detection method; set-up: species or system Cavia porcellus
Method in brief: (§3)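 NO electrode equilibrated at room temperature in buffer of the chosen pH containing 50 μM DTPA and 2% guinea pig serum. Compound added at 100 μM (0.1% DMSO) and maximum current recorded; triplicate additions. HNO measured indirectly after adding 1 mM ferricyanide to oxidize it to NO. Mean ± SD, n = 3.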

[12] = Prodrug conversion in guinea pig serum assessed as conversion of MbO2 to metMb at 100 uM by spectrophotometry; format: ADME, Cavia porcellus; details: 50 or 250 µM, in the assay text read “at 50 or 250 uM” for “at 100 uM”
Method in brief: (§4)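 MbO2 (50 μM) exposed to compound at 37°C in pH 7.4 buffer (50 μM DTPA), with or without 2% guinea pig serum and with or without 1 mM GSH. Formation of metMb followed spectrally at 30-900 s intervals for 800 s to 6 h. MbO2 autoxidation monitored separately every 600 s over 12 h. n = 3.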

[13] = Drug metabolism in guinea pig serum assessed as NONO-salicylate formation at 100 uM after 5 mins by HPLC analysis; format: ADME, cell-free, Cavia porcellus; method in brief: as §1
[14] = Cardioprotective effect in mouse cardiomyocytes assessed as reduction in time required for half relaxation from peak shortening at 500 uM relative to control; format: functional, cell-based; set-up: scale not given: the % may be the effect or the level left; details: Cardiomyocyte; method in brief: as §2
[15] = system: HUVEC; test: Cytotoxicity against human HUVEC cells up to 100 uM after 48 hrs by MTT assay; format: cell-based
Method in brief: (§5)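 A549 cells in RPMI 1640 with 10% FBS, and HUVECs in endothelial growth medium, both at 37°C in 5% CO2. Seeded at 8,000-10,000 per well, grown overnight, then exposed to 0-200 μM for 48 h. MTT (10 μL of 2 mg/mL) added for 1 h at 37°C, formazan dissolved in DMSO and read at 550 nm. n = 3 for A549, n = 1 for HUVEC, each at least in triplicate.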

[16] = system: A549; test: Cellular uptake in human A549 cells assessed as HNO/NO release at 10 uM by fluorescence asay; format: ADME, cell-based; details: a549, 10 µM
Method in brief: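 A549 cells seeded at 60,000 per well and grown 4 h, then loaded with 10 μM DAF-FM diacetate in PBS for 75 min at 37°C and washed three times. Compound added at 10 μM final (prodrugs from DMSO stock, ionic NONOates from 10 mM NaOH stock). Fluorescence at 535 nm (excitation 485 nm) followed over time at 37°C. n = 2, six replicates per plate.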

[17] = system: A549; test: Cytotoxicity against human A549 cells after 48 hrs by MTT assay; format: functional, cell-based; details: A549, 48 h; method in brief: as §5
[18] = Half life of the compound at pH 7.4; format: physicochemical
[19] = system: Rattus norvegicus; test: Toxicity in Sprague-Dawley rat assessed as stomach ulcer at 1.38 mmol/kg, po after 6 hrs relative to aspirin; format: organism-based; details: in vivo
Method in brief: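 Rats fasted 24 h with water allowed, then dosed orally at 1.38 mmol/kg in 1% methylcellulose vehicle; controls received vehicle. Killed by CO2 at 6 h. Stomachs examined under a magnifying glass and ulcers scored by number and size (1 mm = 1; 1-2 mm = 2; >2 mm = length in mm). Ulcer index = total ulcer length per stomach averaged over animals (n = 4).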

[20] = Drug metabolism of the compound in PBS buffer assessed as acetate formation at pH 10 by NMR spectroscopy; format: physicochemical
[21] = molecular target: Glyceraldehyde-3-phosphate dehydrogenase (Homo sapiens) (UniProt P04406); test: Inhibition of GAPDH in human A549 cells at 100 uM after 1 hr by fluorescence assay; format: cell-based
Method in brief: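 A549 cells seeded at 30,000 per well, grown overnight and treated with 100 μM for 1 h at 37°C. Cells lysed 20 min at 4°C in KAlert buffer. Lysate mixed with KAlert mastermix and GAPDH activity read as fluorescence at 570 nm (excitation 540 nm). Mean ± SD of triplicate; one-way ANOVA against control.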

[22] = system: Serum; test: Drug metabolism in fetal bovine serum by HPLC analysis; format: ADME, cell-free, Bos taurus; details: cattle
[23] = Cardioprotective effect in mouse cardiomyocytes assessed as myocyte contractility measured as sarcomere shortening at 500 uM relative to control; format: functional, cell-based; details: Cardiomyocyte; method in brief: as §2
[24] = Drug metabolism of the compound in PBS buffer assessed as formaldehyde formation at pH 10 by NMR spectroscopy; format: physicochemical
[25] = molecular target: T1, Prostaglandin G/H synthase 2 (Homo sapiens) (UniProt P35354); test: Inhibition of COX-2 mediated PGE2 production in human A549 cells at 25 to 50 uM after 24 hrs by EIA; format: cell-based
T1 sequence (whole entry): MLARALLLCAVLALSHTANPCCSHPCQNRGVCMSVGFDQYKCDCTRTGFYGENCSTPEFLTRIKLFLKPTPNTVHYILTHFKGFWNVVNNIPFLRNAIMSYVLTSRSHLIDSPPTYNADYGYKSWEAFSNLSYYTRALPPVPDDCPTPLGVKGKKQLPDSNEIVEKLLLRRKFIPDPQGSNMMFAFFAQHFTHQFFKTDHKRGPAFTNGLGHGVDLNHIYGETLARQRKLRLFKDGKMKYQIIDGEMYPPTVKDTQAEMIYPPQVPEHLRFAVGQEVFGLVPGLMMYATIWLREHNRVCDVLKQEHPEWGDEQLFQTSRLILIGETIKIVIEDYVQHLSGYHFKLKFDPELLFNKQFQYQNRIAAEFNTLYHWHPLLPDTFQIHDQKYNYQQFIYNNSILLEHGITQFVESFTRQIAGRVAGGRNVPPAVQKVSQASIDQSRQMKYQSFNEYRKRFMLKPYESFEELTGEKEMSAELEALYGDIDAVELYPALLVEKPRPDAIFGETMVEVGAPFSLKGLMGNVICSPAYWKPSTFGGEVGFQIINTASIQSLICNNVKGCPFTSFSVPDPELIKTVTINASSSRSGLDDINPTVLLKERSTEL
Method in brief: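 A549 cells seeded at 50,000 per well and grown 12 h, then treated with 25 or 50 μM (0.1% DMSO) for 24 h at 37°C. PGE2 in the supernatant measured by competitive AChE-tracer EIA: overnight incubation at 4°C, Ellman's reagent development, […]. Run in triplicate.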

[26] = Drug metabolism in guinea pig serum assessed as aspirin formation at 100 uM after 5 mins by HPLC analysis; format: ADME, cell-free, Cavia porcellus; method in brief: as §1
[27] = Prodrug conversion of the compound assessed as conversion of MbO2 to metMb at 250 uM by spectrophotometry; format: ADME; method in brief: as §4
[28] = Prodrug activation in guinea pig serum assessed as HNO release at 100 uM at pH < 6 by electrochemical detection method; set-up: species or system Cavia porcellus; method in brief: as §3
[29] = Prodrug conversion in guinea pig serum assessed as conversion of MbO2 to metMb at 50 uM by spectrophotometr; format: ADME, Cavia porcellus; method in brief: as §4
[30] = Drug metabolism of the compound in PBS buffer assessed as accumulation of DEA/NO at pH 10 after 10 mins by NMR spectroscopy; format: physicochemical; details: pH 10, 10 min
[31] = Drug metabolism of the compound in PBS buffer at pH 10 after 90 mins by NMR spectroscopy; format: physicochemical; details: pH 10, 1.5 h
[32] = Drug metabolism of the compound in PBS buffer assessed as accumulation of DEA/NO at pH 10 by NMR spectroscopy; format: physicochemical
[33] = Drug metabolism of the compound in PBS buffer assessed as aspirin formation; format: physicochemical
[34] = Drug metabolism of the compound in PBS buffer assessed as aspirin formation at pH 10 by NMR spectroscopy; format: physicochemical

Sequence of Glyceraldehyde-3-phosphate dehydrogenase (Homo sapiens) (P04406 2-335 limits assumed): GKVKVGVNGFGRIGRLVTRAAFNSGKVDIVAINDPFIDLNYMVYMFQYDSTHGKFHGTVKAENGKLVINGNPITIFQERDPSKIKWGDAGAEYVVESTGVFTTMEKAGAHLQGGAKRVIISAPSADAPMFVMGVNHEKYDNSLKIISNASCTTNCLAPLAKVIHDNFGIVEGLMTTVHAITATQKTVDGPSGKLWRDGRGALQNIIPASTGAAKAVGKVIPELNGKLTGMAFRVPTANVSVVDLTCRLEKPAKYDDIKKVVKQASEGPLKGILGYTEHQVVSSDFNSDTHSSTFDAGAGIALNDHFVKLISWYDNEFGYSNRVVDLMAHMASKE

Structure (SMILES): CC(C)N[N+]([O-])=N[O-].[Na+]
half-life [2]: 5.7 min

Structure (SMILES): CCN(CC)/[N+]([O-])=N/[O-].[Na+]
half-life [2]: 2.5 min

Structure (SMILES): CC(=O)Oc1ccccc1C(=O)O [ASPIRIN]
ED50 [4]: 129 mg/kg

Now from value to compound, other results behind:

Drug metabolism [1]: Not Active
Structure (SMILES): CCN(CC)/[N+]([O-])=N/OCOC(=O)c1ccccc1O

Drug metabolism [3]: Active
Structure (SMILES): CC(C)N/[N+]([O-])=N/OCOC(=O)c1ccccc1O

Drug metabolism [5]: Active
Stability [7]: Stable
half-life [8]: 18 min
Drug metabolism [9]: Active
Drug metabolism [10]: Active
Drug metabolism [11]: Active
Drug metabolism [12]: Active
Drug metabolism [13]: Active
Drug uptake [16]: Active
half-life [18]: 450 min
Drug metabolism [20]: Active
inhibition [21]: Active
Drug metabolism [22]: Active
Drug metabolism [24]: Active
inhibition [25]: Active
Drug metabolism [26]: Active
Drug metabolism [27]: Active
Drug metabolism [28]: Not Active
Structure (SMILES): CC(=O)Oc1ccccc1C(=O)OCO/N=[N+](\[O-])NC(C)C
ED50 [4]: 121 mg/kg
Activity [6]: 24%
Activity [14]: 17%
Activity [15]: Non-toxic
IC50 [17]: 90 µM
UI [19]: 3.3
Activity [23]: 201%

Drug metabolism [29]: Active
half-life [8]: 13 min
Drug metabolism [30]: Active
Drug metabolism [10]: Active
Drug metabolism [11]: Not Active
Drug metabolism [13]: Active
Drug uptake [16]: Active
half-life [18]: 2160 min
Drug metabolism [31]: Not Active
Drug metabolism [32]: Active
Drug metabolism [26]: Active
Drug metabolism [33]: Active
Drug metabolism [27]: Active
Drug metabolism [34]: Active
Drug metabolism [28]: Not Active
Structure (SMILES): CCN(CC)/[N+]([O-])=N/OCOC(=O)c1ccccc1OC(C)=O
ED50 [4]: 169 mg/kg
Activity [15]: Non-toxic
IC50 [17]: 135 µM
UI [19]: 0

Source: ChEMBL document CHEMBL2429753, “Synthesis and chemical and biological comparison of nitroxyl- and nitric oxide-releasing diazeniumdiolate-based aspirin derivatives” (J Med Chem, 2013)
